In the library only some 3.7% were active in any assay of this set; here they are far more common.
Cl transport mod – KCC2 cotransporter modulators, thallium flux, primary screen, cell-based, HEK293 KCC2, FluoZin-2 fluorescence, MLSMR; KCC2 cells, thallium flux FluoZin-2 fluorescence; B-score of Tl+ flux slope (higher = more flux/activation; lower = inhibition) at 10 µM; actives 2.2% (n = 190,000); AID 1456, 2008;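 active means thallium flux slope and its plate-corrected score both differing from the plate sample mean at a set confidence after two filtering rounds, in either direction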;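 further: slope of fluorescence scaled to starting intensity during 10 to 20 s after thallium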
Target sequence (Q9H2X9 whole entry, looked up): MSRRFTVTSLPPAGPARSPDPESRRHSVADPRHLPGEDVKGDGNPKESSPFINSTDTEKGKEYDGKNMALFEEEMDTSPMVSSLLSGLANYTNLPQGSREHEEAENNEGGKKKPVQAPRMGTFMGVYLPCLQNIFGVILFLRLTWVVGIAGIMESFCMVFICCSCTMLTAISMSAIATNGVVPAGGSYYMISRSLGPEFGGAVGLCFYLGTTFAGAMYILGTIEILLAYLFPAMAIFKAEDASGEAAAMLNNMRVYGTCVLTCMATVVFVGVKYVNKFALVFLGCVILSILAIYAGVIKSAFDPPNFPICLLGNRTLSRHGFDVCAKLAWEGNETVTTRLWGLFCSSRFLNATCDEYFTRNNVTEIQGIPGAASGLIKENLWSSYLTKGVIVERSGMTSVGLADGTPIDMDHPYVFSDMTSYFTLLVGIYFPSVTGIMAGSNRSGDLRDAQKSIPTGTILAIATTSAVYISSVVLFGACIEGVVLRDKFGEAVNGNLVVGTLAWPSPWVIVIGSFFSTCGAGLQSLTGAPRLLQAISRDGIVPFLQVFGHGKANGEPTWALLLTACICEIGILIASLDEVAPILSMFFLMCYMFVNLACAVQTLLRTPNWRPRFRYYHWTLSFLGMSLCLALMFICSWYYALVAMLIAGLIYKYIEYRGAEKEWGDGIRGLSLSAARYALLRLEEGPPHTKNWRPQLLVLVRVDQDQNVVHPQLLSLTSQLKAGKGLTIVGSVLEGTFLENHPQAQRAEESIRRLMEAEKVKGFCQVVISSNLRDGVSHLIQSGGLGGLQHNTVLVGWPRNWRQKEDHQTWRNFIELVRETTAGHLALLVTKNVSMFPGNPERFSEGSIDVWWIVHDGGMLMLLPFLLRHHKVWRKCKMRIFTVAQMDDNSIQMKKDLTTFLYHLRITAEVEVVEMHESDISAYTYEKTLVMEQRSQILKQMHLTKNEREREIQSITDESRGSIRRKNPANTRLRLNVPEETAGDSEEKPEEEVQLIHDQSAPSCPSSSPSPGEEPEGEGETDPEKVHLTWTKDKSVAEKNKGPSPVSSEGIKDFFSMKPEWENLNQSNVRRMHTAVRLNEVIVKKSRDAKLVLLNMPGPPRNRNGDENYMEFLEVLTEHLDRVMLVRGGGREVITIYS
NPY-Y2 antag – NPY-Y2 receptor antagonists, primary screen, cell-based. AID 793, 2007. Neuropeptide Y receptor type 2 (Homo sapiens), P49146. inhibition, % at 2.7 µM. actives 0.99% (n = 140,000). NPY-Y2 expressing cells, antagonist mode; in the data active means inhibition above about 17%
NPY2 pot ag – NPY-Y2 potentiators or agonists, primary screen, cell-based; activation, % at 3.6 µM; actives 0.45% (n = 220,000); Neuropeptide Y receptor type 2 (Homo sapiens), P49146; cells expressing NPY-Y2, potentiator/agonist read-out; in the data active means activation above about 27%;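 further: cells stimulated with NPY near EC25 plus isoproterenol at EC100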
Furin inh – human furin inhibitors, primary screen, biochemical, fluorescence intensity | P09958 | purified furin, fluorogenic substrate cleavage | inhibition, % at 20 µM or 30 µM | actives 0.061% (n = 220,000) | AID 463115, 2010; in the data active means inhibition above about 25%
NPY Y1 blocker – NPY-Y1 receptor antagonists, primary screen, cell-based | HEK293-CNG Y1 cells, membrane potential fluorescence; NPY at EC95, then isoproterenol | actives 1% (n = 200,000) | Neuropeptide Y receptor type 1 (Homo sapiens), P25929 | inhibition, % at 3.6 µM;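 active means inhibition above the campaign mean inhibition of all tested compounds plus 3 SD, cut at about 20% in these data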
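System: HEK293 cells with Y1 receptor plus CNG channel / Probe or stimulus: NPY 25 nM then isoproterenol 1 µM plus Ro 20-1724 25 µM / Compound: one concentration, 3.6 µM, in 0.4% DMSO / Schedule: compound incubation 1 h at room temperature, readout 45 min post-stimulation / Measured by: membrane potential fluorescence / Read-out: % inhibition of NPY effect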
NPY1 pot ag – NPY-Y1 receptor potentiators or agonists, primary screen, cell-based; Neuropeptide Y receptor type 1 (Homo sapiens), P25929; activation, % at 3.6 µM; AID 1304, 2008; actives 0.37% (n = 220,000); NPY-Y1 expressing cells, potentiator/agonist activation; in the data active means activation above about 33%, passing the limit was not always enough;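 further: cells stimulated with NPY at EC10 then isoproterenol at EC100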
NPY1 antag ctr – NPY-Y1 receptor antagonists, selectivity check, counter-screen for NPY-Y2 antagonist project, cell-based. shares compounds with NPY-Y2 antag. cell-based NPY-Y1 antagonism counterscreen. inhibition, % at 3.6 µM. actives 19% (n = 710); in the data active means inhibition above about 20%;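 further: cells challenged with NPY then isoproterenol with cAMP sensed through a CNG channel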
NPY-Y2 ant conf – NPY-Y2 receptor antagonists, retest of hits, confirmation, HEK293-CNG cells, membrane potential fluorescence, triplicate; shares compounds with NPY-Y2 antag; HEK293 NPY-Y2 CNG channel; inhibition, % at 2.8 µM; actives 32% (n = 710); AID 1257, 2008;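 active means mean inhibition of triplicate wells above the hit cutoff set in the primary screen, cut at about 17% in these data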
Hits are given with their value; – = inactive; · = not tested or not shown; + = active, no number.

SMILES	Cl transport mod	NPY-Y2 antag	NPY2 pot ag	Furin inh	NPY Y1 blocker	NPY1 pot ag	others
COc1ccc(C(=O)Oc2cccc3cccnc23)cc1S(=O)(=O)N1CCOCC1	–	·	–	–	–	–
CC1(C)CC(=O)C(C2(O)C(=O)NC(=O)NC2=O)=C(O)C1	–	–	–	–	–	–
O=P(NC(c1ccccc1)c1ccccc1)(Oc1ccccc1)Oc1ccccc1	–	38	–	–	21	–
COc1ccc(Cc2nccc3cc(OC)c(OC)cc23)cc1OC	–	20	–	–	22	–
O=C(CNC(=O)c1cccc(Cl)c1)Nc1ccc(Br)cc1C(=O)c1ccccc1	–	23	–	–	–	–	NPY1 antag ctr=–;NPY-Y2 ant conf=–
CCCCCSc1cc(OC)c(CCN)cc1OC	–	–	–	–	–	53
Cc1cccc(OP(=O)(NCc2ccccc2)Oc2cccc(C)c2)c1	–	19	–	–	–	–	NPY1 antag ctr=–;NPY-Y2 ant conf=–
Cc1ccccc1C1=NCC(=S)Nc2ccc(Cl)cc21	5.7	–	–	–	–	–
CN1C[C@H](CNC(=O)OCc2ccccc2)C[C@@H]2c3cccc4c3c(cn4C)C[C@H]21	–	18	–	–	–	–	NPY1 antag ctr=–;NPY-Y2 ant conf=–
c1ccc2c(NC3=NCCS3)cccc2c1	–	–	–	–	–	–
COc1ccc(-n2c(=O)[nH]c3ccccc3c2=O)c(OC)c1	–	–	–	–	–	–
Cc1nnc(SCc2nc3ccccc3c(=O)n2-c2ccccc2Cl)n1N	–	–	–	26	–	–
CN1/C(=C\C=C\C2=[N+](C)c3ccc4ccccc4c3C2(C)C)C(C)(C)c2ccccc21	-6	+	–	–	+	–
CCCNc1nc(OC)nc(N2CC3CC(C2)c2cccc(=O)n2C3)n1 (configuration not stated)	–	·	–	–	–	–
CCc1nc2ccccc2c(=O)n1-c1ccccc1[N+](=O)[O-]	–	–	–	–	–	–
CCCC/C(C)=C/[C@@H](NP(=O)(c1ccccc1)c1ccccc1)c1ccccc1	–	27	–	–	–	–	NPY1 antag ctr=23;NPY-Y2 ant conf=20
O=C1C(=O)c2ccccc2-c2ccccc21	–	40	–	–	39	–
O=C(Nc1cccnc1)c1c(O)c2c(n(Cc3ccccc3)c1=O)CCCC2	–	19	–	–	–	–	NPY1 antag ctr=–;NPY-Y2 ant conf=–
C=CCn1c(O)c(/C=N/NC(=O)c2ccncc2)c(=O)[nH]c1=O	–	·	–	36	·	–
C#CCN1C(=O)C2(C(C#N)=C(N)OC(C)=C2C(=O)OCc2ccccc2)c2ccccc21 (configuration not stated)	–	–	–	–	–	–
O=P(O)(O)Cc1ccccc1OP(=O)(c1ccccc1)c1ccccc1	·	–	–	–	–	–
COc1ccccc1CCNC1CCC(C(C)(C)C)CC1 (configuration not stated)	–	30	–	–	29	–
COc1ccc(C2NCc3ccc4c(c3-n3cccc32)OCO4)cc1O (configuration not stated)	–	19	–	–	–	–	NPY1 antag ctr=21;NPY-Y2 ant conf=37
Clc1ccc(COC(Cn2ccnc2)c2ccc(Cl)cc2Cl)cc1 (configuration not stated)	–	22	–	–	–	–	NPY1 antag ctr=–;NPY-Y2 ant conf=18
COc1ccc(-c2n(-c3ccccn3)c3ccccc3[n+]2-c2ccccn2)cc1	–	·	–	–	·	–
SMILES	Cl transport mod	NPY-Y2 antag	NPY2 pot ag	Furin inh	NPY Y1 blocker	NPY1 pot ag	others
Nc1ccccc1C(=O)OCc1ccc([N+](=O)[O-])cc1	–	·	–	–	–	–
O=C(c1cccs1)c1cn(Cc2ccccc2Cl)c2ccccc12	–	19	–	–	–	–	NPY1 antag ctr=21;NPY-Y2 ant conf=–
Clc1ccc2c(c1)C(c1ccccc1Cl)=NCc1nnc(Br)n1-2	–	–	–	–	–	–
COc1ccccc1-n1c(-c2cccs2)nc2ccccc2c1=O	·	·	–	–	–	–
C=C1[C@@H](C)[C@H]2[C@H](Cc3ccccc3)NC(=O)[C@]23OC(=O)/C=C/[C@H](O)CCC[C@@H](C)C/C=C/[C@H]3[C@@H]1O	–	·	–	·	21	–
O=c1[nH]c(=O)n(Cc2ccco2)c(O)c1C=NCc1cccs1	·	–	–	–	–	–
O=C(c1cccc([N+](=O)[O-])c1)C12CN3CN(CN(C3)C1)C2	·	·	–	–	–	–
CCc1nc(N2CCNCC2)c(C#N)c2c1CSC(C)(C)C2	–	–	89	–	–	92
Cc1c(C(=O)N2CCC3(CC2)OCCO3)sc2ncnc(N3CCN(c4ccccn4)CC3)c12	–	–	–	–	–	–
CCC(=NCCC(c1ccccc1)c1ccccc1)c1c(O)n(C)c(=O)n(C)c1=O	–	24	–	–	–	–	NPY1 antag ctr=–;NPY-Y2 ant conf=27
CCCCN1CCC(O)(c2ccccc2)C(C(=O)c2ccccc2)C1 (configuration not stated)	–	–	–	34	–	–
COc1ccccc1CCNC1CCCC(C)C1 (configuration not stated)	–	–	–	–	–	–
CCN(CC)C(=O)N[C@H]1C[C@@H]2c3cccc4[nH]cc(c34)C[C@H]2N(C)C1	–	–	72	–	–	84
CCC1CN(C)CCC1(OC(C)=O)c1ccccc1 (configuration not stated)	–	–	–	–	–	–
CN1/C(=C\C=C2C(=O)NC(=O)NC2=O)C(C)(C)c2ccccc21	–	·	–	28	–	–
Cn1cc(C(=O)Cc2ccccc2)c2ccccc21	–	–	–	–	–	–
Cc1nn(C)c(C)c1/C=C1/CC2C3CC=C4CC(O)CCC4(C)C3CCC2(C)C1=O (configuration not stated)	–	47	–	–	26	–
Cn1c(O)c(C(=O)c2ccccc2)c(=O)n(C)c1=O	–	–	–	–	–	–
CCCCCP(=O)(O)c1ccccc1	–	–	–	–	–	–
N#Cc1ccccc1Cn1cc(C(=O)c2cccs2)c2ccccc21	–	–	–	–	–	–
O=c1[nH]c(O)c(N=Nc2ccc(SC(F)F)cc2)c(=O)[nH]1	–	·	–	–	·	–
Cc1cc([N+](=O)[O-])c(Cl)cc1NC(=O)C(C)C	–	–	–	–	–	–
O=C1C(=O)c2cccc3cccc1c23	·	–	–	–	–	–

From PubChem BioAssay
